# Laboratory results published in ChEMBL document CHEMBL3763072, “Structure activity relationship studies on chemically non-reactive glycine sulfonamide inhibitors of diacylglycerol lipase” (Bioorg Med Chem, 2016).
# Activity calls are given as the source filed them. The rule behind the calls is not given here.
# What was measured:
# [1] = target: T1, Diacylglycerol lipase-alpha (Homo sapiens) (UniProt Q9Y4D2); assay: Ratio of IC50 for full length human C-terminal HA-tagged DAGLalpha expressed in HEK293 cells assessed as reduction in intracellular 2-AG level to IC50 for full length human C-terminal HA-tagged DAGLalpha expressed in HEK293 cell membrane; format: cell-based
# T1 sequence (whole entry): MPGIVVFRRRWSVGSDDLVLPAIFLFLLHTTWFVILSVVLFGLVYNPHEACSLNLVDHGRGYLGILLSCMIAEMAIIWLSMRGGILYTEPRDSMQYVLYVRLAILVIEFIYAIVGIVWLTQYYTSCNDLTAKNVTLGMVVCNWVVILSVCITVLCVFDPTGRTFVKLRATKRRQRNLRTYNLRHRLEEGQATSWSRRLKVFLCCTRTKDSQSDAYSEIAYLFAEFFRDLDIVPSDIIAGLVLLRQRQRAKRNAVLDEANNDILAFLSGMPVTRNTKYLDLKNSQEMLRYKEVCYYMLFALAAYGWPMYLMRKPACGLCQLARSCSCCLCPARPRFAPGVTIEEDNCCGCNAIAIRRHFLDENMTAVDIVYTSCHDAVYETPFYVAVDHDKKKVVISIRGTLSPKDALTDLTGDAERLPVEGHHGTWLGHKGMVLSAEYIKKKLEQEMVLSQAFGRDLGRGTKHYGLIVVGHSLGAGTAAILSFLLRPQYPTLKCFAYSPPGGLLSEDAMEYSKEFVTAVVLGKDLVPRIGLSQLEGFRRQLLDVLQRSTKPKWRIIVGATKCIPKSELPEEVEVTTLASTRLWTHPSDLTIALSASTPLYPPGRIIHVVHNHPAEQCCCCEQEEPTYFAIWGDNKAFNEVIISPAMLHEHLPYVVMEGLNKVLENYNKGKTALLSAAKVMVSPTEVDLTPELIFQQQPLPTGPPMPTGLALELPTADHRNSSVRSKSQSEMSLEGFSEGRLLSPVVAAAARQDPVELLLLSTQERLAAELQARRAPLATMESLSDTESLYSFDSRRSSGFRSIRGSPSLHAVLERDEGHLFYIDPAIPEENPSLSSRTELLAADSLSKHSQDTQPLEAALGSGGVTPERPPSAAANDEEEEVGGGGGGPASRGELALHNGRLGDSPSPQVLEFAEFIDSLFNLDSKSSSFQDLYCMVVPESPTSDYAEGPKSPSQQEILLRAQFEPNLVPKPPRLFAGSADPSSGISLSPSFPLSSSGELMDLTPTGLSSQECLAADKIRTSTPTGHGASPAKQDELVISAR
# [2] = target: T2, Diacylglycerol lipase-alpha (Homo sapiens, UniProt Q9Y4D2); assay: Inhibition of full length human C-terminal HA-tagged DAGLalpha expressed in HEK293 cell membrane using DAG as substrate incubated for 20 mins by LC-MS analysis; format: cell-based
# T2 sequence (Q9Y4D2 whole entry): T1 sequence (whole entry)
# Outline: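 Cell-free DAGL-α enzyme assay run at pH 6.5. IC50 values are reported, with replicate counts (n) given per value.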
# [3] = target: T2, Diacylglycerol lipase-alpha; assay: Inhibition of full length human C-terminal HA-tagged DAGLalpha expressed in HEK293 cells using DAG as substrate assessed as reduction in intracellular 2-AG level incubated for 20 mins by LC-MS analysis; format: cell-based
# [4] = Metabolic stability in mouse liver microsomes assessed as residual compound at 3 uM preincubated for 2 mins followed by NADPH addition measured after 10 mins by LC-MS analysis; format: ADME; conditions: read-out: Stability
# [5] = Metabolic stability in human liver microsomes assessed as residual compound at 3 uM preincubated for 2 mins followed by NADPH addition measured after 10 mins by LC-MS analysis; format: ADME; conditions: read-out: Stability
# [6] = Metabolic stability in rat liver microsomes assessed as residual compound at 3 uM preincubated for 2 mins followed by NADPH addition measured after 10 mins by LC-MS analysis; format: ADME; conditions: read-out: Stability
# [7] = target: T3, Monoglyceride lipase (Homo sapiens) (UniProt Q99685); assay: Inhibition of MAGL (unknown origin) at 30 uM
# T3 sequence (whole entry): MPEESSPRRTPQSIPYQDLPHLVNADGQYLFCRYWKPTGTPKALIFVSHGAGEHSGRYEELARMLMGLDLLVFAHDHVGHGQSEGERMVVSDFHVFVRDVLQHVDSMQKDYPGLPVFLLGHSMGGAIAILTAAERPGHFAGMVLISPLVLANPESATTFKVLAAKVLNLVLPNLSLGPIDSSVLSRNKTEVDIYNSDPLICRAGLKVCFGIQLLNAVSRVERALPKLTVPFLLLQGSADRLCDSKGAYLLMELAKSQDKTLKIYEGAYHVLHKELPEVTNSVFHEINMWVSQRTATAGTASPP
# [8] = test system: HEK293; assay: Selectivity ratio of IC50 for full length human C-terminal HA-tagged DAGLalpha expressed in HEK293 cell membrane to IC50 for DAGLbeta (unknown origin); format: cell-based
# [9] = target: T4, Pancreatic triacylglycerol lipase (Sus scrofa) (UniProt P00591); assay: Inhibition of porcine pancreatic lipase at 30 uM
# T4 sequence (whole entry): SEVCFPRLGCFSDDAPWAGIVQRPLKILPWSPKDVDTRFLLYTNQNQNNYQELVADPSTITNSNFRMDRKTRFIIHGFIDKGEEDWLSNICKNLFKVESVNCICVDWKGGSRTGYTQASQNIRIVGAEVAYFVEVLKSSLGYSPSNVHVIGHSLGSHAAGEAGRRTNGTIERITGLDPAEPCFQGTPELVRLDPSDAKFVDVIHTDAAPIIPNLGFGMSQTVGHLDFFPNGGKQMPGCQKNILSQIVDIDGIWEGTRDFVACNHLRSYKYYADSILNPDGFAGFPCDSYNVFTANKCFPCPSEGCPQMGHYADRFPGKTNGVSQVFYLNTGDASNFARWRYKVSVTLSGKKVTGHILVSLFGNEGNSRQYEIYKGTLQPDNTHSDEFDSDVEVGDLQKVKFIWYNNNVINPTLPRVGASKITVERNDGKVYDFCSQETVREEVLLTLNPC
# [10] = target: T5, Diacylglycerol lipase-beta (Homo sapiens, UniProt Q8NCG7); assay: Inhibition of DAGLbeta (unknown origin)
# T5 sequence (Q8NCG7 whole entry): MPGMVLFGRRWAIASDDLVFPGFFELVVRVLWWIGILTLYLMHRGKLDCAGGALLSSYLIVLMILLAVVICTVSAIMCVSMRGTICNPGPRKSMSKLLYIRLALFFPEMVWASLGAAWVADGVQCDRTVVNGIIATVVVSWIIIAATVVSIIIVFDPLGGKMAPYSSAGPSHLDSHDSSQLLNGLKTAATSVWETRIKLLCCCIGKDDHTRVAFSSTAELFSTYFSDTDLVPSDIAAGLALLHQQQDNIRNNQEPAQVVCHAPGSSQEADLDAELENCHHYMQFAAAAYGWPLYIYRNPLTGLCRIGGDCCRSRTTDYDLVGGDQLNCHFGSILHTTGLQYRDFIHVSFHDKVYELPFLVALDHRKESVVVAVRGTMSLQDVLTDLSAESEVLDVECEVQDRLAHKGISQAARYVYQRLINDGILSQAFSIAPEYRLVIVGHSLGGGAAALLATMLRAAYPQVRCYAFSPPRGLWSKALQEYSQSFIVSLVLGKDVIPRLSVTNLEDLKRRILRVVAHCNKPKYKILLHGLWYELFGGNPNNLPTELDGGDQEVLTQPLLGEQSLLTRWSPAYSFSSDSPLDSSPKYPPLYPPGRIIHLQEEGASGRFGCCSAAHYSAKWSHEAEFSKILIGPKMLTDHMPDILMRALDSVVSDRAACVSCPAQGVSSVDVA
# [11] = target: Cytochrome P450 2D6 (Homo sapiens, UniProt P10635); assay: Inhibition of CYP2D6 in human liver microsomes using dextromethorphan as substrate incubated for 7 mins by LC-MS analysis
# [12] = target: Voltage-gated inwardly rectifying potassium channel KCNH2 (Homo sapiens, UniProt Q12809); assay: Inhibition of human ERG expressed in HEK293 cells by thallium flux assay
# [13] = target: Cytochrome P450 3A4 (Homo sapiens, UniProt P08684); assay: Inhibition of CYP3A4 in human liver microsomes using midazolam as substrate incubated for 5 mins by LC-MS analysis
# [14] = target: Cytochrome P450 2C9 (Homo sapiens, UniProt P11712); assay: Inhibition of CYP2C9 in human liver microsomes using diclofenac as substrate incubated for 10 mins by LC-MS analysis
# [15] = target: Cytochrome P450 2C19 (Homo sapiens, UniProt P33261); assay: Inhibition of CYP2C19 in human liver microsomes using (S)-mephenytoin as substrate incubated for 5 mins by LC-MS analysis
# Chain of Cytochrome P450 2C19 (P33261 whole entry): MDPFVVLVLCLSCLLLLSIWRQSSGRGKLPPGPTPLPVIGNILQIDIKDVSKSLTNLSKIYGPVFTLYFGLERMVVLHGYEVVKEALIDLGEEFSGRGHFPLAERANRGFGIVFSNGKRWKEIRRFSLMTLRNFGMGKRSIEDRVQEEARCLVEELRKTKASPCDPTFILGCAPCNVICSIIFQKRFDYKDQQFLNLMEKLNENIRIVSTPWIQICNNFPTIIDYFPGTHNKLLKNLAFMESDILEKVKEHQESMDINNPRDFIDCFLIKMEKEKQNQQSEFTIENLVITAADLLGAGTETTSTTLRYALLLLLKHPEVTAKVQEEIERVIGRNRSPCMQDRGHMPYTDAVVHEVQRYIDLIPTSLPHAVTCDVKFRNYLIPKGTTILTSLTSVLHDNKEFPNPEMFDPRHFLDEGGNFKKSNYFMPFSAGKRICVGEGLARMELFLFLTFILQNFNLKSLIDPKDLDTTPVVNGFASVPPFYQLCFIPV
# Chain of Voltage-gated inwardly rectifying potassium channel KCNH2 (Q12809 whole entry): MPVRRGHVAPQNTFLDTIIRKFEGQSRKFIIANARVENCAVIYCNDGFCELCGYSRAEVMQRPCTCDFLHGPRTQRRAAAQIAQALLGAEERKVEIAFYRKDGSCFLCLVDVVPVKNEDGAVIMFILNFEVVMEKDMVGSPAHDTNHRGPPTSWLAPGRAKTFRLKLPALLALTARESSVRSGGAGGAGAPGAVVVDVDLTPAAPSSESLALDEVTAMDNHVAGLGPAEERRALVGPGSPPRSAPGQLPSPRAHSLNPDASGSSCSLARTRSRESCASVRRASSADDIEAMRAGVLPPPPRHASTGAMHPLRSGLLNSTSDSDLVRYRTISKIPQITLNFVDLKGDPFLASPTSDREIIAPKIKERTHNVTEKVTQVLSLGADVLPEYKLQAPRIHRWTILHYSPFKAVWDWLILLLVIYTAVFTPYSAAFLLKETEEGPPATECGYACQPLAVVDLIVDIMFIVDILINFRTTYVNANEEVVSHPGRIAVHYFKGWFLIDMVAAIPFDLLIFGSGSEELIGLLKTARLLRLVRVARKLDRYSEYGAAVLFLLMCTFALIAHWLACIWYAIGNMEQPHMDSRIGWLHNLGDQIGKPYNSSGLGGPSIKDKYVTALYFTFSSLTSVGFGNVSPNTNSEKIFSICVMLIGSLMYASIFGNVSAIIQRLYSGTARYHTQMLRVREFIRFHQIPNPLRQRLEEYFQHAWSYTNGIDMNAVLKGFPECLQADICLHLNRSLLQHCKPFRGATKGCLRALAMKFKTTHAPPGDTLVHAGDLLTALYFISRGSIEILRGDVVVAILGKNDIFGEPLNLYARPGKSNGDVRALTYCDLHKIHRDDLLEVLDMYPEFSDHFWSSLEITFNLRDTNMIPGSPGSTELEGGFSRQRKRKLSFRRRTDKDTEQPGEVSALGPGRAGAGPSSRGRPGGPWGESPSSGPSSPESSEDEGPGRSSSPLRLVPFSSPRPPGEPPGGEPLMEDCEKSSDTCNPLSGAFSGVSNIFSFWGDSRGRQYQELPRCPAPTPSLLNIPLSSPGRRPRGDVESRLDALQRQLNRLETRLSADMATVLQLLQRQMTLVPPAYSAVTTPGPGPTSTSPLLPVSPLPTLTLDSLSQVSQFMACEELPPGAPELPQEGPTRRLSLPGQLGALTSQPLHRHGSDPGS
# Chain of Cytochrome P450 2C9 (P11712 whole entry): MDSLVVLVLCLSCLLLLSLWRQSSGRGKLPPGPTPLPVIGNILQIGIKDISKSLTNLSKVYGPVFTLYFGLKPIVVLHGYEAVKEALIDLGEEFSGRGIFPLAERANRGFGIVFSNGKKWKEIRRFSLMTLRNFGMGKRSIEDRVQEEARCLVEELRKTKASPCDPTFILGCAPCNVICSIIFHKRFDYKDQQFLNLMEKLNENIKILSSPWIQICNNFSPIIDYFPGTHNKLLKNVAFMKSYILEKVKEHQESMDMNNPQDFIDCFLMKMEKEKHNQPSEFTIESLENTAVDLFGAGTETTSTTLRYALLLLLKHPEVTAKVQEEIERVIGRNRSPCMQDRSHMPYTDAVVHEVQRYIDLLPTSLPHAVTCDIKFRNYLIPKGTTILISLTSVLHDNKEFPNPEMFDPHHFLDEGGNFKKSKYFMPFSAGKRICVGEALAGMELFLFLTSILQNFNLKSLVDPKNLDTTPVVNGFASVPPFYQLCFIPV
# Chain of Cytochrome P450 3A4 (P08684 whole entry): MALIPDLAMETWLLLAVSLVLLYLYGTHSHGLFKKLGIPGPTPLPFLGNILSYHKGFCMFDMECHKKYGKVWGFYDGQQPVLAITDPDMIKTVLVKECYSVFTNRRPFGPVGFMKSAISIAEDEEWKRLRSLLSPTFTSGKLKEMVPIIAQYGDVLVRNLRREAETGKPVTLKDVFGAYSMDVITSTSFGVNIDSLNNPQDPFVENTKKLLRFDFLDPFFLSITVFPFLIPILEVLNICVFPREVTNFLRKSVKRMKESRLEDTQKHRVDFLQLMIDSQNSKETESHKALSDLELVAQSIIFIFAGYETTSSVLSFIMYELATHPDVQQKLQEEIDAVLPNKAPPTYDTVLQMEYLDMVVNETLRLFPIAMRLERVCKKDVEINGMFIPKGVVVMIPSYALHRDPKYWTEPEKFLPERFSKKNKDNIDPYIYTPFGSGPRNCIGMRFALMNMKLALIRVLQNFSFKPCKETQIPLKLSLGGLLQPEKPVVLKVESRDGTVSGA
# Chain of Cytochrome P450 2D6 (P10635 whole entry): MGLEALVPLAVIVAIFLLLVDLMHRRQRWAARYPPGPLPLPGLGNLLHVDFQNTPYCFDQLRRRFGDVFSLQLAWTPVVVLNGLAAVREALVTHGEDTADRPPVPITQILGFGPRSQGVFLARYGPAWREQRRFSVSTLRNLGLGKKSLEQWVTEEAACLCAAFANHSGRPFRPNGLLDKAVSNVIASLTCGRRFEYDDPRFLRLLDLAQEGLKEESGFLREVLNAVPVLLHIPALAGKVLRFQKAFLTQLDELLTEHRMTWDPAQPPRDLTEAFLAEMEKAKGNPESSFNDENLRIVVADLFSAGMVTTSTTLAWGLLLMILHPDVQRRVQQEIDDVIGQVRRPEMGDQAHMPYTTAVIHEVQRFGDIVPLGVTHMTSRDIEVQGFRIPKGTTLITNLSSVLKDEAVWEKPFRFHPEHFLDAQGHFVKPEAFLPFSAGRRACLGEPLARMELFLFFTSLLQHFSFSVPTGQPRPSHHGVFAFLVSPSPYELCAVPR
SMILES,Ratio IC50 [1],IC50 [2] [nM],IC50 [3] [nM],"remaining at 10 min, 3 µM [4] [%]","remaining at 10 min, 3 µM [5] [%]","remaining at 10 min, 3 µM [6] [%]",inhibition [7],also measured
CC1(C)CCc2cc(S(=O)(=O)N(CC(=O)O)Cc3cccc(-c4ccccc4)c3)ccc2O1,–,–,–,87,77,67,–,–
O=C(O)CN(C1(c2cccc(-c3ccc(Cl)cc3Cl)c2)CCC1)S(=O)(=O)c1ccc(Cl)c(Cl)c1,–,–,–,–,–,–,inactive,–
O=C(O)CN(Cc1cccc(-c2ccccc2OC(F)(F)F)c1)S(=O)(=O)c1ccc(OC(F)F)cc1,4,17,60,–,80,100,–,IC50 [11]: 40 µM; IC50 [12]: 11 µM; IC50 [13]: 30 µM; IC50 [14]: 40 µM; IC50 [15]: 40 µM

# Now from value to compound, other results behind:
Ratio IC50 [1],IC50 [2] [nM],IC50 [3] [nM],"remaining at 10 min, 3 µM [4] [%]","remaining at 10 min, 3 µM [5] [%]","remaining at 10 min, 3 µM [6] [%]",inhibition [7],SMILES,also measured
5,19,100,–,–,–,–,C[C@H](c1ccc(-c2ccc(Cl)cc2Cl)cc1)N(CC(=O)O)S(=O)(=O)c1ccc(OC(F)F)cc1,–
–,–,–,100,78,100,inactive,O=C(O)CN(C1(c2ccc(-c3ccccc3OC(F)(F)F)cc2)CCC1)S(=O)(=O)c1ccc(OC(F)F)cc1,–
15,6,88,–,–,–,inactive,O=C(O)CN(C1(c2ccc(-c3ccc(Cl)cc3Cl)cc2)CCC1)S(=O)(=O)c1ccc(OC(F)F)cc1,Ratio IC50 [8]: 24; inhibition [9]: inactive; IC50 [10]: 146 nM
